Calls of active or inactive are those of the source. The calls are words filed in the database; no cut-off is given here.

Type in all cases: functional
A short description of assay [1]: (§1) Vascular activity in receptor-independent rat mesenteric resistance artery assessed as inhibition of KCl-induced contraction at 3 x 10^-6 M after 5 mins. Summed up: (§2)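 Receptor-independent response in rat mesenteric resistance arteries normalized to optimal diameter at 100 mmHg transmural pressure. After pre-incubation with test agent at 3 x 10^-6 M, maximal contraction to 75 mM KCl was recorded. Block was judged against control arteries, p<0.05.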

Assay [2] in a line: Vascular activity in receptor-dependent rat mesenteric resistance artery assessed as inhibition of noradrenaline-induced contraction at 3 x 10^-6 M after 5 mins relative to maximal response to KCl. Also noted: scale not given: the % may be the effect or the level left.
The nature of assay [3]: Vascular activity in receptor-dependent rat mesenteric resistance artery assessed as inhibition of noradrenaline-induced contraction at 3 x 10^-6 M after 5 mins. Summed up: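 Rat mesenteric resistance arteries set to optimal diameter (OD = 0.9 L100, from the diameter at 100 mmHg transmural pressure). Rings pre-incubated with test agent at 3 x 10^-6 M, then given a dose–response curve to noradrenaline as the receptor-dependent contraction. Inhibition read against control arteries, p<0.05.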

The species named for the next assay is Rattus norvegicus. The description is as §1. Summed up: as §2

With `Fc1ccc(C(OC2CCNCC2)c2ccc(F)cc2)cc1`, the inhibition at 3 µM in assay [1] was 70%. Further, in assay [2], the Activity turned out to be 116%. Moreover, the pD2 in assay [3] was 5.17.

`NC[C@H](O)c1ccc(O)c(O)c1.O=C(O)C(O)C(O)C(=O)O`: in assay [2], the Activity was 122%. Also, in assay [3], the pD2 was 5.95.

With `COC(=O)[C@H]1[C@@H](OC(=O)c2ccccc2)C[C@@H]2CC[C@H]1N2C` [COCAINE], the inhibition result in the assay filed under Rattus norvegicus is “inactive”. Besides, the Activity in assay [2] is recorded as 130%. Besides, the pD2 in assay [3] was found to be 6.52.

For the molecule `CN1CCC(OC(c2ccccc2)c2ccccc2)CC1` [DIPHENYLPYRALINE], in assay [1], the inhibition at 3 µM was 70%. Further, the Activity in assay [2] is 129%. Besides, the pD2 in assay [3] is given as 5.38.

For `CN1CCC(OC(c2ccccc2)c2ccc(Cl)cc2)CC1` (stereo not drawn), in assay [1], the inhibition at 3 µM turned out to be 70%. Further, the Activity in assay [2] is 113%. Besides, the pD2 in assay [3] is 5.08.

Regarding `CN1CCC(OC(c2ccc(F)cc2)c2ccc(F)cc2)CC1`, in assay [1], the inhibition at 3 µM is 70%. In assay [2], the Activity was 121%. Further, the pD2 in assay [3] was determined as 5.1.

For the molecule `CC(C)N1CCC(OC(c2ccc(F)cc2)c2ccc(F)cc2)CC1`, the inhibition entry in the assay filed under Rattus norvegicus is “Active”. Besides, in assay [2], the Activity was 121%. Also, the pD2 in assay [3] is given as 4.48.

Take `CCCCN1CCC(OC(c2ccc(Cl)cc2)c2ccc(Cl)cc2)CC1`: in the assay listed under Rattus norvegicus, the inhibition result was “Active”. Further, the Activity in assay [2] was 99%. The pD2 in assay [3] was found to be 4.26.

By inhibition is commonly meant the relative decrease from the control value, in per cent.
